Converted amounts (≈) assume the structure as drawn. The source made the active and inactive calls. The rule behind the calls is not given here.

Our source for the MFC, Activity and MIC values is ChEMBL document CHEMBL1141852, “Two auronols from Pseudolarix amabilis” (1999).

One assay relates to Candida albicans. Briefly: Antimicrobial activity against Candida albicans. The format is functional. Summed up:
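Broth microdilution in 96-well plates. Inoculum was a 24 h Candida albicans culture diluted in Sabouraud dextrose broth. Incubation was at 30 or 37 °C. MIC was taken as the lowest concentration giving at least 80% growth inhibition.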

In assay [1] the test system is Trichophyton mentagrophytes. Briefly: Antimicrobial activity against Trichophyton mentagrophytes. It is filed as functional. Put shortly:
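Microdilution in 96-well plates. The Trichophyton mentagrophytes inoculum was spores scraped from fungal growth into Mycophil broth. Pure compounds were tested at final 50 down to 0.20 µg/mL in twofold steps. Incubation was at 30 or 37 °C. MIC was taken as the lowest concentration inhibiting at least 80% of growth.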

What is called MFC is the lowest tested concentration that kills the fungus rather than only halting it. Higher therefore signals weaker fungicidal potency. In the assay on Candida albicans, `C[C@@H]1[C@H](O)[C@@H](C)/C=C/C=C/C=C/C=C/C=C/C=C/C=C/[C@H](O[C@@H]2O[C@H](C)[C@@H](O)[C@H](N)[C@@H]2O)C[C@@H]2O[C@](O)(C[C@@H](O)C[C@@H](O)[C@H](O)CC[C@@H](O)C[C@@H](O)CC(=O)O[C@H]1C)C[C@H](O)[C@H]2C(=O)O` [AMPHOTERICIN B] registered an MFC of 0.39 mg/L (≈ 0.422 µM). Also, in assay [1], the outcome was inactive. On to `COC(=O)C1=CC[C@@]23CC[C@@H]([C@@](C)(/C=C/C=C(\C)C(=O)O)OC2=O)[C@@]3(O)CC1`, for which the outcome (in the assay with Candida albicans; in assay [1]) was inactive. Usually MIC stands for the lowest concentration found to suppress growth. Read a high MIC as a less susceptible organism. In the assay with Candida albicans, `COC(=O)C1=CC[C@@]23CC[C@@H]([C@@](C)(/C=C/C=C(\C)C(=O)O)OC2=O)[C@@]3(OC(C)=O)CC1` [PSEUDOLARIC ACID B] gave an MFC of 6.25 mg/L (≈ 14.5 µM) and an MIC of 3.12 mg/L (≈ 7.23 µM).

With `O=C1c2c(O)cc(O)cc2OC1(O)Cc1cc(O)c(O)c(O)c1` (configuration not stated), the result (in the assay on Candida albicans; in assay [1]) was inactive. `O=c1c(O)c(-c2cc(O)c(O)c(O)c2)oc2cc(O)cc(O)c12` [MYRICETIN]: the MIC in assay [1] worked out at 50 mg/L (≈ 157 µM). In the case of `COC(=O)C1=CC[C@@]23CC[C@@H]([C@@](C)(/C=C/C=C(\C)C(=O)O[C@@H]4O[C@H](CO)[C@@H](O)[C@H](O)[C@H]4O)OC2=O)[C@@]3(OC(C)=O)CC1`, the result (in the assay with Candida albicans; in assay [1]) was inactive. For the molecule `C/C(=C\C=C\[C@@]1(C)OC(=O)[C@]23CC=C(C(=O)O)CC[C@]2(O)[C@H]1CC3)C(=O)O`, the outcome (in the assay on Candida albicans; in assay [1]) was inactive. Regarding `COc1c(O)cc(CC2(O)Oc3cc(O)cc(O)c3C2=O)cc1O` (configuration not stated), the result (in the assay on Candida albicans; in assay [1]) was inactive. As for `CC(=O)O[C@]12CCC(C)=CC[C@]13CC[C@H]2[C@@](C)(/C=C/C=C(\C)C(=O)O[C@@H]1O[C@H](CO)[C@@H](O)[C@H](O)[C@H]1O)OC3=O`, the result (in the assay with Candida albicans; in assay [1]) was inactive.
